Test results as given in article PMC3969656 (Pharmacognosy Magazine, 2014).

Tests used:
[1] = Stability of analytes in rat plasma QC samples and postpreparative stability; format: in vitro ADME; details: for Stability in rat plasma, recovered percentage: QC samples (0.1, 0.5, and 5.0 μg/mL); for Postpreparative stability: prepared samples, 24 h storage at 4°C
Outline: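 Drug-free rat plasma was spiked to give QC samples at 0.1, 0.5 and 5.0 μg/mL. Samples were stored at room temperature or -20°C. For postpreparative stability, extracted samples were held at 4°C. Samples were extracted with acetonitrile plus isoliquiritin IS and quantified by C18 water/acetonitrile gradient HPLC-UV at 330 nm. Results are given as percent recovered.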

[2] = ref Park et al., 21, cited from earlier work
[3] = 12 h storage at room temperature

| SMILES | Stability in rat plasma, recovered percentage ([1]; 4-weeks storage at -20°C) [%] | Stability in rat plasma, recovered percentage [1, 3] [%] | Postpreparative stability [1] [%] | Plasma level after intravenous administration ([2]; intravenous administration of decursin) | Hepatic first-pass metabolism [2] |
| --- | --- | --- | --- | --- | --- |
| CC1(C)Oc2cc3oc(=O)ccc3cc2C[C@@H]1O [Decursinol, decursinol] | 100.9 ± 5.9 | 89.9 ± 10.6 | 97.8 ± 5.4 |  |  |
| CC(C)(O[C@@H]1O[C@H](CO)[C@@H](O)[C@H](O)[C@H]1O)[C@H]1Cc2cc3ccc(=O)oc3cc2O1 [Nodakenin, nodakenin] | 99.0 ± 4.4 | 97.8 ± 7.1 | 100.5 ± 6.1 |  |  |
| CC(C)=CC(=O)O[C@H]1Cc2cc3ccc(=O)oc3cc2OC1(C)C [decursin] |  |  |  | rapidly decreased | extensive hepatic first-pass metabolism |
